Measured values taken from ChEMBL document CHEMBL1165943, “Design and synthesis of new anticancer pyrimidines with multiple-kinase inhibitory effect” (Bioorg Med Chem, 2010).

What was measured:
[1] = tested on: SK-MEL-2; experiment: Cytotoxicity against human SK-MEL-2 cells assessed as cell growth at 1 uM after 48 hrs by sulforhodamine B assay; format: functional; conditions: SK-MEL-2, 48 h, read-out: Activity
[2] = tested on: NCI/ADR-RES; experiment: Cytotoxicity against human NCI/ADR-RES cells assessed as cell growth at 10 uM after 48 hrs by sulforhodamine B assay; format: functional; conditions: read-out: Activity
[3] = Cytotoxicity against human Hs 578T cells assessed as cell growth at 0.001 uM after 48 hrs by sulforhodamine B assay; format: functional; conditions: read-out: Activity
[4] = tested on: SF-539; experiment: Cytotoxicity against human SF539 cells assessed as cell growth at 0.001 uM after 48 hrs by sulforhodamine B assay; format: functional; conditions: SF-539, 48 h, read-out: Activity
[5] = tested on: NCI/ADR-RES; experiment: Cytotoxicity against human NCI/ADR-RES cells assessed as cell growth at 100 nM after 48 hrs by sulforhodamine B assay; format: functional; conditions: read-out: Activity
[6] = tested on: IGROV-1; experiment: Growth inhibition of human IGROV1 cells after 48 hrs by sulforhodamine B assay; format: functional, cell-based; conditions: IGROV-1, 48 h; for CC50: read-out: LC50 (the source's name)
Summary of the method: (§1)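 Cells grown in RPMI 1640 with 5% FBS and 2 mM L-glutamine, seeded at 5,000–40,000 cells/well according to doubling time. After 24 h, time-zero plates are TCA-fixed. Five concentrations (10-fold or ½log dilutions, DMSO stocks) are applied for 48 h at 37 °C, 5% CO₂. Cells are TCA-fixed, SRB-stained and read at 515 nm. IC₅₀ is taken from [(Ti−Tz)/(C−Tz)]×100 = 50.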

[7] = tested on: MDA-MB-231; experiment: Cytotoxicity against human MDA-MB-231 cells assessed as cell growth at 0.01 uM after 48 hrs by sulforhodamine B assay; format: functional; conditions: MDA-MB-231, 48 h, read-out: Activity
[8] = tested on: SK-OV-3; experiment: Cytotoxicity against human SKOV3 cells assessed as cell growth at 0.01 uM after 48 hrs by sulforhodamine B assay; format: functional; conditions: SK-OV-3, 48 h, read-out: Activity
[9] = tested on: SK-OV-3; experiment: Cytotoxicity against human SKOV3 cells assessed as cell growth at 100 nM after 48 hrs by sulforhodamine B assay; format: functional; conditions: SK-OV-3, 48 h, read-out: Activity
[10] = tested on: SN12C; experiment: Cytotoxicity against human SN12C cells assessed as cell growth at 100 nM after 48 hrs by sulforhodamine B assay; format: functional; conditions: read-out: Activity
[11] = tested on: MDA-MB-468; experiment: Cytotoxicity against human MDA-MB-468 cells assessed as cell growth at 0.001 uM after 48 hrs by sulforhodamine B assay; format: functional; conditions: MDA-MB-468, 48 h, read-out: Activity
[12] = tested on: SF-295; experiment: Growth inhibition of human SF295 cells after 48 hrs by sulforhodamine B assay; format: functional, cell-based; conditions: SF-295, 48 h; for CC50: read-out: LC50 (the source's name); summary of the method: as §1
[13] = Growth inhibition of human Hs 578T cells after 48 hrs by sulforhodamine B assay; format: functional, cell-based; conditions: for CC50: read-out: LC50 (the source's name); summary of the method: as §1
[14] = tested on: SNB-75; experiment: Cytotoxicity against human SNB75 cells assessed as cell growth at 100 nM after 48 hrs by sulforhodamine B assay; format: functional; conditions: SNB-75, 48 h, read-out: Activity
[15] = tested on: HCT-116; experiment: Cytotoxicity against human HCT116 cells assessed as cell growth at 10 uM after 48 hrs by sulforhodamine B assay; format: functional; conditions: HCT-116, 48 h, read-out: Activity
[16] = tested on: MDA-MB-231; experiment: Growth inhibition of human MDA-MB-231 cells after 48 hrs by sulforhodamine B assay; format: functional, cell-based; conditions: MDA-MB-231, 48 h; summary of the method: as §1
[17] = tested on: HT-29; experiment: Cytotoxicity against human HT-29 cells assessed as cell growth at 0.001 uM after 48 hrs by sulforhodamine B assay; format: functional; conditions: HT-29, 48 h, read-out: Activity
[18] = tested on: A498; experiment: Cytotoxicity against human A498 cells assessed as cell growth at 100 nM after 48 hrs by sulforhodamine B assay; format: functional; conditions: A498, 48 h, read-out: Activity
Summary of the method: (§2)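 Cells grown in RPMI 1640 with 5% FBS and 2 mM L-glutamine, seeded at 5,000–40,000 cells/well by doubling time. Time-zero plates TCA-fixed after 24 h. Five concentrations (10-fold or half-log dilutions from DMSO stock) added; 48 h at 37 °C, 5% CO2. Cold TCA fixation (final 10%, 60 min, 4 °C), 0.4% SRB stain, dye solubilized in 10 mM trizma base, A515.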

[19] = tested on: A549; experiment: Cytotoxicity against human A549 cells assessed as cell growth at 10 uM after 48 hrs by sulforhodamine B assay; format: functional; conditions: A549, 48 h, read-out: Activity; summary of the method: as §2
[20] = tested on: SNB-19; experiment: Cytotoxicity against human SNB19 cells assessed as cell growth at 1 uM after 48 hrs by sulforhodamine B assay; format: functional; conditions: SNB-19, 48 h, read-out: Activity
[21] = tested on: COLO 205; experiment: Cytotoxicity against human COLO205 cells assessed as cell growth at 100 nM after 48 hrs by sulforhodamine B assay; format: functional; conditions: COLO 205, 48 h, read-out: Activity; summary of the method: as §2
[22] = tested on: NCI-H322M; experiment: Growth inhibition of human NCI-H322M cells after 48 hrs by sulforhodamine B assay; format: functional, cell-based; conditions: for CC50: read-out: LC50 (the source's name); summary of the method: as §1
[23] = tested on: SW-620; experiment: Cytotoxicity against human SW620 cells assessed as cell growth at 0.01 uM after 48 hrs by sulforhodamine B assay; format: functional; conditions: SW-620, 48 h, read-out: Activity
[24] = tested on: 786-0; experiment: Cytotoxicity against human 786-0 cells assessed as cell growth at 100 nM after 48 hrs by sulforhodamine B assay; format: functional; conditions: 786-0, 48 h, read-out: Activity; summary of the method: as §2
[25] = tested on: NCI-H322M; experiment: Cytotoxicity against human NCI-H322M cells assessed as cell growth at 10 uM after 48 hrs by sulforhodamine B assay; format: functional; conditions: read-out: Activity
[26] = tested on: HCT-116; experiment: Cytotoxicity against human HCT116 cells assessed as cell growth at 0.01 uM after 48 hrs by sulforhodamine B assay; format: functional; conditions: HCT-116, 48 h, read-out: Activity
[27] = tested on: MDA-MB-435; experiment: Cytotoxicity against human MDA-MB-435 cells assessed as cell growth at 0.01 uM after 48 hrs by sulforhodamine B assay; format: functional; conditions: MDA-MB-435, 48 h, read-out: Activity
[28] = tested on: NCI-H522; experiment: Cytotoxicity against human NCI-H522 cells assessed as cell growth at 100 nM after 48 hrs by sulforhodamine B assay; format: functional; conditions: NCI-H522, 48 h, read-out: Activity
[29] = tested on: A549; experiment: Cytotoxicity against human A549 cells assessed as cell growth at 0.01 uM after 48 hrs by sulforhodamine B assay; format: functional; conditions: A549, 48 h, read-out: Activity; summary of the method: as §2
[30] = tested on: NCI-H460; experiment: Cytotoxicity against human NCI-H460 cells assessed as cell growth at 0.01 uM after 48 hrs by sulforhodamine B assay; format: functional; conditions: NCI-H460, 48 h, read-out: Activity
[31] = tested on: UACC-257; experiment: Cytotoxicity against human UACC257 cells assessed as cell growth at 0.01 uM after 48 hrs by sulforhodamine B assay; format: functional; conditions: UACC-257, 48 h, read-out: Activity

Structure (SMILES): CC(=O)c1ccccc1-c1ccc(-c2ccnc(NC(=O)Nc3cc(N4CCOCC4)cc(C(F)(F)F)c3)n2)cn1
- growth at 1 µM [1]: 65%
- growth at 10 µM [2]: 69%
- growth at 0.001 µM [3]: 107%
- growth at 0.001 µM [4]: 97%
- growth at 0.1 µM [5]: 75%
- GI50 [6]: > 100 µM
- IC50 [6]: 6.18 µM
- TGI [6]: > 100 µM
- CC50 [6]: > 100 µM
- growth at 0.01 µM [7]: 99%
- growth at 0.01 µM [8]: 113%
- growth at 0.1 µM [9]: 118%
- growth at 0.1 µM [10]: 83%
- growth at 0.001 µM [11]: 97%
- GI50 [12]: 40.2 µM
- IC50 [12]: 9.04 µM
- TGI [12]: > 100 µM
- CC50 [12]: > 100 µM
- GI50 [13]: > 100 µM
- IC50 [13]: 2.87 µM
- TGI [13]: > 100 µM
- CC50 [13]: > 100 µM
- growth at 0.1 µM [14]: 89%
- growth at 10 µM [15]: 66%
- IC50 [16]: 3.1 µM
- LC50 [16]: > 100 µM
- TGI [16]: > 100 µM
- growth at 0.001 µM [17]: 103%
- growth at 0.1 µM [18]: 72%
- growth at 10 µM [19]: 74%
- growth at 1 µM [20]: 85%
- growth at 0.1 µM [21]: 107%
- GI50 [22]: > 100 µM
- IC50 [22]: > 100 µM
- TGI [22]: > 100 µM
- CC50 [22]: > 100 µM
- growth at 0.01 µM [23]: 106%
- growth at 0.1 µM [24]: 98%
- growth at 10 µM [25]: 80%
- growth at 0.01 µM [26]: 95%
- growth at 0.01 µM [27]: 95%
- growth at 0.1 µM [28]: 101%
- growth at 0.01 µM [29]: 102%
- growth at 0.01 µM [30]: 110%
- growth at 0.01 µM [31]: 79%

Structure (SMILES): CC(=O)Nc1cccc(-c2ccc(-c3ccnc(NC(=O)Nc4cc(C(F)(F)F)cc(C(F)(F)F)c4)n3)cn2)c1.Cl
- growth at 1 µM [1]: 35%
- growth at 10 µM [2]: 8%
- growth at 0.001 µM [3]: 90%
- growth at 0.001 µM [4]: 97%
- growth at 0.1 µM [5]: 93%
- GI50 [6]: 2.68 µM
- IC50 [6]: 2.68 µM
- TGI [6]: 9.46 µM
- CC50 [6]: > 100 µM
- growth at 0.01 µM [7]: 93%
- growth at 0.01 µM [8]: 98%
- growth at 0.1 µM [9]: 94%
- growth at 0.1 µM [10]: 86%
- growth at 0.001 µM [11]: 99%
- GI50 [12]: 1.27 µM
- IC50 [12]: 1.27 µM
- TGI [12]: 6.19 µM
- CC50 [12]: > 100 µM
- GI50 [13]: 7.52 µM
- IC50 [13]: 7.52 µM
- TGI [13]: > 100 µM
- CC50 [13]: > 100 µM
- growth at 0.1 µM [14]: 67%
- growth at 10 µM [15]: 100%
- GI50 [16]: 3.72 µM
- IC50 [16]: 3.72 µM
- LC50 [16]: 62 µM
- TGI [16]: 19.7 µM
- growth at 0.001 µM [17]: 106%
- growth at 0.1 µM [18]: 64%
- growth at 10 µM [19]: -86%
- growth at 1 µM [20]: 29%
- growth at 0.1 µM [21]: 96%
- GI50 [22]: 2.17 µM
- IC50 [22]: 2.17 µM
- TGI [22]: 14.6 µM
- CC50 [22]: 68.8 µM
- growth at 0.01 µM [23]: 95%
- growth at 0.1 µM [24]: 62%
- growth at 10 µM [25]: -62%
- growth at 0.01 µM [26]: 85%
- growth at 0.01 µM [27]: 97%
- growth at 0.1 µM [28]: 72%
- growth at 0.01 µM [29]: 67%
- growth at 0.01 µM [30]: 93%
- growth at 0.01 µM [31]: 96%
